# Screening data deposited in PubChem BioAssay by Broad Institute.
# rRNA inh HTS: selective bacterial rRNA inhibition in E. coli | E. coli WT GFP vs humanized-ribosome RFP mutants, fluorescence, 24 h; stronger effect = lower value; DMSO median 0, no signal -100 | GFP signal change (wild-type ribosome), % (no concentration beside the values) | 350,000 tested, 1.6% active | AID 720706;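 active means significant combined selectivity score with lowered wild-type GFP, culture density cut under 30%, mutant RFP and density less affected; inactive means any of these conditions unmet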
# miR122 inh: miR-122 inhibition in Huh7 cells; Huh7 miR-122 Renilla luciferase sensor, 48 h; neutral wells = 0, positive control = 100; 340,000 tested, 0.3% active; activation (reporter increase), % at 12.5 µM;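 active means mean replicate activation score at least 90 and every replicate individually at or above 90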;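 further: higher luciferase means less miR-122 activity so hits act as miR-122 inhibitors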
# INS-1E GSIS act: primary screen for activators of insulin secretion dependent on glucose, INS-1E cells, GLuc reporter luminescence. INS-1E GLuc reporter insulin secretion, 2-3 h. activation, % at 16.6 µM. 370,000 tested, 0.61% active. AID 743287;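 active means lowest replicate activation of at least 40%, so every replicate reaches that level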;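 further: 0% = median of neutral control wells and 100% = median of IBMX positive control wells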
# HIV Env fusion: inhibitors of HIV Env-mediated cell fusion; 360,000 tested, 1.1% active; inhibition, % at 12.3 µM; HeLa-JRFL Env/CEM21 cell fusion, luciferase;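 active means mean replicate inhibition score of at least 50 and every replicate individually at or above 50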;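 further: 0% = plate neutral controls and 100% = maraviroc near 300 nM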
# Cneo AK release: causes C. neoformans cell lysis; lysis activity, % at 15 µM; adenylate kinase release luminescence, 4 h; normalised: neutral wells 0, clomiphene wells 100; 360,000 tested, 0.2% active;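 active means mean lysis activity across replicates of at least 80%, whatever share of replicates individually reach that level; inactive means mean lysis activity below 80%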
#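 Material: C. neoformans cells; Schedule: 4 h static compound exposure, 37 °C, read 1 h post-reagent; Measured by: adenylate kinase release luminescence; Read-out: signal increase indicating cell lysis; Controls: Clomiphene as positive lysis control.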
# F508del corr: correctors of CFTR F508del function in bronchial epithelial cells | AID 720511 | 350,000 tested, 0.36% active | activity (quench increase), % at 7.58 µM | CFBE cells, YFP halide quenching; stimulated with forskolin plus potentiator P3; % fluorescence drop versus neutral controls;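 active means mean added fluorescence quench of at least 8% versus neutral control, with both replicates also reaching 8%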;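 further: cells transiently co-express mutant CFTR-F508del with the halide-sensitive YFP; corrector assay measuring rescue of mutant channel to the surface after 24 h compound exposure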
# An asterisk follows results filed as active; nt = not tested or not shown; [ ] = remark or other dose. An excerpt weighted towards active compounds, which were near 3.1% of everything screened.
SMILES,rRNA inh HTS,miR122 inh,INS-1E GSIS act,HIV Env fusion,Cneo AK release,F508del corr
O=C(C[C@H]1CC[C@@H]2[C@H](COC[C@H](O)CN2CC2CCCCC2)O1)NCC1CC1,-9,7[16.7 µM],-10,nt,-3,-3
CC(C)C#Cc1cnc2c(c1)C(=O)N([C@H](C)CO)C[C@@H](C)[C@@H](CN(C)C(=O)Cc1ccncc1)O2,3,-3[16.7 µM],-4,-30[16.7 µM],0,2
CC(=O)N1CCSc2ccc(S(=O)(=O)Nc3cccc(C)c3)cc21,-23*,81,-10,8,-4,3
COc1ccc(CNS(=O)(=O)c2ccc3c(c2)NC(=O)C(C)S3)cc1 (centres undefined),-19*,-3,5,1,0,-2
Fc1cccc(CCN2CCNC[C@@H]2c2ccccc2)c1,2,0,-17,-1,2,4
O=C(Nc1cccc(NC(=O)c2cccs2)c1)c1ccc(F)cc1,-28*,29,-13,-3,4,0
CCC(C)Oc1cccc(OCCCCN2C(=O)NC(C)(C)C2=O)c1 (centres undefined),nt,-3,-8,1,-6,nt
CCOC(=O)c1oc2cccc(O)c2c1CN(Cc1ccccc1)C(C)=O,nt,4,nt,60*,1,nt
CCOc1ccc(NS(=O)(=O)c2ccc(C(=O)N3CCCCC3)cc2)cc1,-6,-5,-67,43,3,2
Cc1nc(SCC(=O)N2CCOCC2)c2c(C)c(C)sc2n1,-4,nt,9,18,0,-3
CC(C)NC(=O)Nc1cccc2c1O[C@H](CN(C)C(=O)NC(C)C)[C@H](C)CN(C)C2=O,3,nt,12,nt,nt,nt
O=C(Nc1ccc([N+](=O)[O-])cc1)Nc1ccc(Cl)cc1F,-50,nt,-2,66*,nt,0
Cc1ccc2nc(NNC(=O)c3ccc(S(=O)(=O)N4CCc5ccccc5C4)cc3)sc2c1,-13,-4,nt,-16,0,8.3*
Cc1ccc(C(=O)NCC#N)cc1,2,nt,10,-11,nt,0
COc1ccc(S(=O)(=O)Nc2ccc3c(c2)CC(=O)N([C@@H](C)CO)C[C@H](C)[C@H](CN(C)S(=O)(=O)c2ccc(F)cc2)O3)cc1,-1,-8[16.7 µM],-11,66*[16.7 µM],1,0
C[C@@H]1CCCCO[C@@H](CN(C)C(=O)c2ccccc2)[C@H](C)CN([C@@H](C)CO)C(=O)c2cc(NC(=O)Nc3ccc(C(F)(F)F)cc3)ccc2O1,-1,-15[16.7 µM],0,57*[16.7 µM],52,4
Cc1noc(C)c1S(=O)(=O)Nc1ccc2c(c1)C(=O)N([C@@H](C)CO)C[C@@H](C)[C@H](CN(C)C(=O)Cc1ccccc1)OCCCC[C@@H](C)O2,-1,4[16.7 µM],-13,-22[16.7 µM],1,0
CC=Cc1ccc2n(c1=O)C[C@H]1[C@H](CO)[C@@H](C(=O)NCCN3CCCC3)N(C(=O)NCCC)[C@@H]21 (mixture of isomers),3,-7[16.7 µM],5,nt,0,-1
CC(C)CNC(=O)c1ccccc1NC(=O)c1ccccc1N(C)S(=O)(=O)c1ccccc1,-21,11,-37,78*,28,2
COc1ccc(N/C(=N/c2nc(C)cc(C)n2)NC(=O)c2ccccc2)cc1,-20*,nt,nt,-5,nt,-1
CC(C)(C)c1ccc(OCC(=O)Nc2ccc(-c3nc4cccnc4o3)cc2)cc1,nt,1,106*,nt,nt,nt
CCN1C(=O)N/C(=C/c2ccc(C)o2)C1=O,22,nt,-21,-21,nt,-1
Cc1noc(C)c1S(=O)(=O)Nc1ccc2c(c1)C(=O)N([C@H](C)CO)C[C@@H](C)[C@@H](CN(C)Cc1ccc3c(c1)OCO3)OCCCC[C@H](C)O2,0,-16[16.7 µM],-12,1[16.7 µM],3,0
C[C@H](CO)N1C[C@H](C)[C@@H](CN(C)C)Oc2c(NC(=O)Nc3ccc(C(F)(F)F)cc3)cccc2C1=O,-5,18[16.7 µM],11,nt,-9,-2
O=C(NCCCN1CCCC1=O)c1cc(-c2ccc(F)cc2)nc2ccccc12,-20*,-3,nt,-73,1,5
SMILES,rRNA inh HTS,miR122 inh,INS-1E GSIS act,HIV Env fusion,Cneo AK release,F508del corr
CNC(=O)C[C@H]1CC[C@H]2[C@H](COc3ccc(NC(=O)Nc4cccc(F)c4)cc3C(=O)N2C)O1,0,21[16.7 µM],6,5[16.7 µM],-1,0
C[C@@H]1CN([C@H](C)CO)C(=O)Cc2cc(NS(=O)(=O)c3ccc(Cl)cc3)ccc2O[C@@H]1CN(C)Cc1ccc(C(F)(F)F)cc1,-2,-5[16.7 µM],-18,6[16.7 µM],-4,3
C/C=C/c1ccc([C@H]2[C@@H](CO)N(S(C)(=O)=O)C23CN(C(=O)CC)C3)cc1,2,nt,13,nt,nt,-2
COc1ccc(S(=O)(=O)N(C)c2ccc(C(=O)N3CCCC3)cc2)cc1OC,0,-8,43*,25,-4,-1
CCCC#Cc1ccc([C@H]2[C@H]3CN(S(=O)(=O)Cc4ccccc4)CCCCN3[C@H]2CO)cc1,0,-5[16.7 µM],-21,nt,0,2
O=C(N/N=C/c1ccc(-n2ccnc2)cc1)c1cccs1,1,0,8,75*,-1,0
O=C(Nc1cccc(-c2nc3ccccc3c(=O)o2)c1)c1ccccc1,-20*,nt,-2,-13,nt,-1
COc1cc(/C=N/NC(=O)c2cc(-c3c(C)nn(-c4ccccc4)c3C)n[nH]2)ccc1O,-53,47,3,-345,-1,14*
O=C(Nc1nc2cc3c(cc2s1)OCCO3)c1cccc(N2C(=O)CCC2=O)c1,-6,0,nt,-114,-5,-6
CC(=C/c1ccccc1)/C=N/N1CCN(Cc2ccc(C)cc2)CC1,-25*,6,-1,8,3,0
CCCC#Cc1cnc2c(c1)C(=O)N([C@@H](C)CO)C[C@H](C)[C@H](CN(C)C(=O)Nc1cccc(F)c1)O2,-2,88[16.7 µM],5,24[16.7 µM],88*,1
CC(C)NC(=O)N(C)C[C@H]1Oc2ccc(NC(=O)Nc3cccc4ccccc34)cc2C(=O)N([C@@H](C)CO)C[C@@H]1C,2,-7[16.7 µM],4,-10[16.7 µM],0,0
C[C@@H]1CN([C@@H](C)CO)C(=O)c2cc(NS(=O)(=O)c3ccc(F)cc3)ccc2O[C@@H](C)CCCCO[C@H]1CN(C)Cc1ccc(C(=O)O)cc1,-1,2[16.7 µM],15,-4[16.7 µM],-9,2
C[C@@H]1CN([C@@H](C)CO)C(=O)c2cc(C#CC3CC3)cnc2O[C@H]1CN(C)C(=O)Nc1ccccc1,3,6[16.7 µM],-7,-9[16.7 µM],47,4
COc1ccccc1CNC(=O)C[C@@H]1C[C@@H]2c3cc(NS(=O)(=O)c4ccc(F)cc4)ccc3O[C@@H]2[C@@H](CO)O1,-5,0[16.7 µM],-17,22[16.7 µM],6,1
CC(=O)Nc1ccc2c(c1)CC(=O)N(C)C[C@H](C)[C@H](CN(C)C)O2,3,nt,5,nt,nt,nt
CCCCOCCCNC(=O)C[C@H]1C[C@@]2(C(=O)OC)C(=C[C@H](C(C)(C)C)O[C@@H]2C)N(CCC2=CCCCC2)C1=O,17,nt,-22,66*,nt,1
CCC(=O)N(C)C[C@@H]1Oc2cc(-c3cncnc3)ccc2S(=O)(=O)N([C@@H](C)CO)C[C@H]1C,2,0[16.7 µM],15,-4[16.7 µM],0,0
